Source: the RNAGym collection of RNA variant scans (doi:10.1038/s41586-018-0170-7)

B1: tRNA (parent)
chain: GUUCCGUUGGCGUAAUGGUAACGCGUCUCCCUCCUAAGGAGAAGACUGCGGGUUCGAGUCCCGUACGGAACG

Variants of: B1
Assay: yeast fitness, log relative to wild type (ln ratio); higher = fitter; tRNA-Arg(CCU), competitive growth, 37 C, 1 M NaCl
Procedure, shortened: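 Fitness is the natural log of each genotype's generations divided by the wild type's. Generations were derived as OD-scaled log2 output/input frequency from 125 bp paired-end Illumina counts, weighting replicates by inverse variance. Pools of the tRNA-Arg(CCU) variant library, on a HIS3 centromeric plasmid in BY4742 lacking the chromosomal gene, grew ~6.5 generations (~26.5 h) in SC-HIS 1M NaCl at 37 °C after 4 generations in SC-HIS at 30 °C.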
In the case of G1A U2G C27U A43C C66U A69G A70U C71U, the “yeast fitness (ln)” value is reported as -0.332.
For G1A U2G G6U C27U C66U A69G A70U, the “yeast fitness (ln)” value was -0.307.
With G1A U2G C27U A43C C46U C66A A70G the “yeast fitness (ln)” value was -0.178.
With G6U C66U A69G C71U the “yeast fitness (ln)” value was -0.374.
With U2G G6U A43C C46U A70G the “yeast fitness (ln)” value was -0.138.
In the case of G1A G6A C46U C66A A70G C71U, the “yeast fitness (ln)” value is reported as -0.128.
With U2G A43C A69G A70G the “yeast fitness (ln)” value was -0.0982.
In the case of U2C G6A C27U A70U, the “yeast fitness (ln)” value is reported as -0.0574.
In the case of U2G G6A C27U A43C A69G A70G C71U, the “yeast fitness (ln)” value is reported as -0.176.
For U2G C27U A70U, the “yeast fitness (ln)” value was -0.0184.
For G6U C27U A43C A70U, the “yeast fitness (ln)” value was -0.309.
For U2G G6U A43C C46U A70G C71U, the “yeast fitness (ln)” value was -0.229.
In the case of U2G G6A A43C C66U A70G, the “yeast fitness (ln)” value is reported as -0.147.
For G1A G6U C27U C46U A70G, the “yeast fitness (ln)” value was -0.191.
In the case of G1A U2G A43C C66A A70G C71U, the “yeast fitness (ln)” value is reported as -0.333.
For U2G G6A A43C C46U C66U A69G A70U C71U, the “yeast fitness (ln)” value was -0.379.
For G1A C27U A43C C66A A69G A70U, the “yeast fitness (ln)” value was -0.391.
In the case of U2G G6U C27U C66U A69G A70G C71U, the “yeast fitness (ln)” value is reported as -0.273.
In the case of G1A U2C C27U C46U C66U A69G A70U, the “yeast fitness (ln)” value is reported as -0.184.
For G1A U2G G6U C27U C66A C71U, the “yeast fitness (ln)” value was -0.273.
In the case of U2G G6U C46U C66A A69G C71U, the “yeast fitness (ln)” value is reported as -0.185.
For G1A G6U C27U C66U A70G C71U, the “yeast fitness (ln)” value was -0.38.
For U2C G6A C27U A43C, the “yeast fitness (ln)” value was -0.0322.
For U2G C27U C46U A69G C71U, the “yeast fitness (ln)” value was -0.112.
In the case of G6U C27U A43C C46U A69G C71U, the “yeast fitness (ln)” value is reported as -0.339.
In the case of G1A U2C A43C C66U A70U C71U, the “yeast fitness (ln)” value is reported as -0.281.
For G1A G6U A43C A69G A70U C71U, the “yeast fitness (ln)” value was -0.524.
With G1A U2C A43C A70G C71U the “yeast fitness (ln)” value was -0.011.
With G1A U2C G6A C27U A43C A70U C71U the “yeast fitness (ln)” value was -0.186.
For G1A U2G G6A C27U C46U C66U A69G A70U C71U, the “yeast fitness (ln)” value was -0.542.
With G1A U2G G6A A70G C71U the “yeast fitness (ln)” value was -0.172.
With G1A U2G A43C C71U the “yeast fitness (ln)” value was -0.129.
In the case of G1A C27U A43C C46U C66U A70G, the “yeast fitness (ln)” value is reported as -0.226.
In the case of U2C G6A A43C C46U A69G A70U C71U, the “yeast fitness (ln)” value is reported as -0.399.
In the case of U2G G6A C27U A43C C46U C66U A70U C71U, the “yeast fitness (ln)” value is reported as -0.598.
With G6U C27U C66U the “yeast fitness (ln)” value was -0.321.
With G1A G6U C66U A69G A70U C71U the “yeast fitness (ln)” value was -0.525.
In the case of G1A U2C G6A C27U C46U C66U A69G A70G C71U, the “yeast fitness (ln)” value is reported as -0.0405.
With G1A U2C C66A A70U C71U the “yeast fitness (ln)” value was -0.0883.
With C66U A70U C71U the “yeast fitness (ln)” value was -0.135.
With U2C G6U A43C C66U A69G A70G the “yeast fitness (ln)” value was -0.31.
With G6A C27U A43C C66U A70G C71U the “yeast fitness (ln)” value was -0.302.
In the case of G1A U2C G6U C27U A43C C46U C66A A69G A70G C71U, the “yeast fitness (ln)” value is reported as -0.0612.
For G6A A43C C46U C66U A69G, the “yeast fitness (ln)” value was -0.0394.
With C46U C66U A70U C71U the “yeast fitness (ln)” value was -0.148.
With G1A C46U C66A A70G C71U the “yeast fitness (ln)” value was -0.11.
In the case of U2G G6U C46U C66A A70U C71U, the “yeast fitness (ln)” value is reported as -0.0156.
For G1A U2G G6U C46U C66A A69G A70G C71U, the “yeast fitness (ln)” value was -0.416.
For G1A G6A C66U A69G C71U, the “yeast fitness (ln)” value was -0.0291.
For U2C G6U C27U A69G A70U C71U, the “yeast fitness (ln)” value was -0.354.
For U2G C27U A43C C46U C66A A69G C71U, the “yeast fitness (ln)” value was -0.34.
For G1A G6A C27U A43C C46U C66U A69G A70U, the “yeast fitness (ln)” value was -0.471.
In the case of U2G C27U C46U C66U C71U, the “yeast fitness (ln)” value is reported as -0.214.
With G6U C27U C46U C66A A69G A70G the “yeast fitness (ln)” value was -0.243.
With U2C G6U C27U A43C C46U C66U A69G A70G the “yeast fitness (ln)” value was -0.256.
With G1A U2G G6A A43C C46U C66U A69G A70G the “yeast fitness (ln)” value was -0.275.
With G1A U2C G6U C46U A70G C71U the “yeast fitness (ln)” value was -0.00847.
With G1A U2G G6U C46U C66U A69G A70U the “yeast fitness (ln)” value was -0.288.
With U2G C46U C66U A70U C71U the “yeast fitness (ln)” value was -0.28.
In the case of G1A G6U C27U C71U, the “yeast fitness (ln)” value is reported as -0.251.
In the case of U2G G6U A69G C71U, the “yeast fitness (ln)” value is reported as -0.17.
For U2G G6U C46U A70U, the “yeast fitness (ln)” value was -0.0198.
In the case of G1A U2G C46U C66A A70U, the “yeast fitness (ln)” value is reported as -0.109.
For U2G G6U C27U C46U C66A A69G A70U, the “yeast fitness (ln)” value was -0.0283.
For G1A C46U C66U A69G A70U C71U, the “yeast fitness (ln)” value was -0.353.
With G6U C46U C66A A69G A70G C71U the “yeast fitness (ln)” value was -0.414.
In the case of G1A U2G C46U A70G, the “yeast fitness (ln)” value is reported as -0.103.
In the case of U2G G6U A43C C46U C66A A70G C71U, the “yeast fitness (ln)” value is reported as -0.174.
In the case of G1A G6U C27U A43C C66U, the “yeast fitness (ln)” value is reported as -0.362.
For U2G C27U C46U C66A A69G C71U, the “yeast fitness (ln)” value was -0.301.
For G1A C46U C66U A69G, the “yeast fitness (ln)” value was -0.202.
In the case of U2G G6U C27U A43C C66U A69G A70G C71U, the “yeast fitness (ln)” value is reported as -0.51.
For G6U C46U A69G, the “yeast fitness (ln)” value was -0.397.
For G1A U2C C27U A43C C46U C66U A69G A70U, the “yeast fitness (ln)” value was -0.218.
In the case of G6U C27U C66U A69G A70G C71U, the “yeast fitness (ln)” value is reported as -0.355.
With U2C C27U A43C C46U A69G A70G C71U the “yeast fitness (ln)” value was -0.0222.
With G1A G6A C27U C46U C71U the “yeast fitness (ln)” value was -0.253.
For G1A U2C G6A C27U C46U C66U A70G, the “yeast fitness (ln)” value was -0.0633.
With G1A U2G G6A C27U A43C C46U A69G A70U C71U the “yeast fitness (ln)” value was -0.443.
For G1A U2G G6A C27U A43C C46U C66U A70G C71U, the “yeast fitness (ln)” value was -0.286.
For G6U C27U A43C C66U C71U, the “yeast fitness (ln)” value was -0.34.
In the case of G1A G6A C27U C46U, the “yeast fitness (ln)” value is reported as -0.143.
In the case of G1A U2C G6A C27U A43C C71U, the “yeast fitness (ln)” value is reported as -0.295.
